We go through 19 molecules from ChEMBL document CHEMBL1772978, “Exploration of the activity of 7-pyrrolidino-8-methoxyisothiazoloquinolones against methicillin-resistant Staphylococcus aureus (MRSA)” (J Med Chem, 2011).

Converted amounts (≈) assume the structure as drawn.

The test system of data set [1] is Staphylococcus aureus. The data set can be described thus: Antibacterial activity against methicillin-sensitive Staphylococcus aureus ATCC 29213 after 24 hrs by microdilution method. Format: functional. The conditions noted are these: ATCC 29213, 24 h. An outline of the steps:
(§1)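 MIC taken as the lowest concentration with no visible bacterial growth after 18-24 h at 37 °C, given in μg/mL; modal value of multiple experiments.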
Background: In broth dilution the organism is exposed to a series of concentrations in liquid medium.

The nature of data set [2]: Cytotoxicity against human Hep2 cells after 72 hrs by alamar blue assay. The conditions noted are these: HEp-2 cells. Format: cell-based. Background: The colour change of resazurin is a common sign of viable cells or microbes.
The subject of data set [3] is Staphylococcus aureus. Put plainly: Antibacterial activity against methicillin- and quinolone-resistant Staphylococcus aureus ATCC700699 after 24 hrs by microdilution method. The conditions noted are these: ATCC700699, 24 h. In kind it is functional. An outline of the steps: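 Broth microdilution; MIC read as the lowest compound concentration that prevents visible bacterial growth after incubation at 37 °C for 18–24 h, and expressed in μg/mL.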

In a further data set the test system is Escherichia coli. The data set can be described thus: Antibacterial activity against Escherichia coli ATCC25922 after 24 hrs by microdilution method. The conditions noted are these: ATCC25922, 24 h. In kind it is functional. An outline of the steps:
as §1

With `COc1c(N2CCNCC2)c(F)cc2c(=O)c3c(=O)[nH]sc3n(C3CC3)c12`, the MIC turned out to be 0.06 µg/mL (≈ 0.154 µM) against Staphylococcus aureus [1], 4 µg/mL (≈ 10.2 µM) against Staphylococcus aureus [3] and 0.03 µg/mL (≈ 0.0768 µM) in the data set on Escherichia coli. In addition, the CC50 at 72 h in data set [2] worked out at 27 µM.
Consider `COc1c(N2CC[C@@H](N)C2)c(F)cc2c(=O)c3c(=O)[nH]sc3n(C3CC3)c12`, for which the MIC in the data set on Staphylococcus aureus [1] is 0.03 µg/mL (≈ 0.0768 µM); in the data set with Staphylococcus aureus [3] it was 2 µg/mL (≈ 5.12 µM); in the data set with Escherichia coli, 0.008 µg/mL (≈ 0.0205 µM). Also, the CC50 at 72 h in data set [2] came out at 25 µM.
Take `COc1c(N2CC[C@H](N)C2)c(F)cc2c(=O)c3c(=O)[nH]sc3n(C3CC3)c12`: the MIC against Staphylococcus aureus [1] is 0.008 µg/mL (≈ 0.0205 µM); against Staphylococcus aureus [3], 0.5 µg/mL (≈ 1.28 µM); against Escherichia coli it was 0.008 µg/mL (≈ 0.0205 µM). This molecule yielded a CC50 at 72 h in data set [2] of 19 µM.
Consider `CN[C@@H]1CCN(c2c(F)cc3c(=O)c4c(=O)[nH]sc4n(C4CC4)c3c2OC)C1`, for which the MIC was determined as 0.006 µg/mL (≈ 0.0148 µM) against Staphylococcus aureus [1], 4 µg/mL (≈ 9.89 µM) against Staphylococcus aureus [3] and 0.06 µg/mL (≈ 0.148 µM) with Escherichia coli. In data set [2], this molecule returned a CC50 at 72 h of 42 µM.
For the molecule `CN[C@H]1CCN(c2c(F)cc3c(=O)c4c(=O)[nH]sc4n(C4CC4)c3c2OC)C1`, the MIC in the data set with Staphylococcus aureus [1] came out at 0.03 µg/mL (≈ 0.0742 µM); in the data set with Staphylococcus aureus [3], 2 µg/mL (≈ 4.94 µM); against Escherichia coli it was 0.06 µg/mL (≈ 0.148 µM). For the same molecule, in data set [2], the CC50 at 72 h came to 41 µM.
With `COc1c(N2CC[C@H](CN)C2)c(F)cc2c(=O)c3c(=O)[nH]sc3n(C3CC3)c12`, the MIC was determined as 0.008 µg/mL (≈ 0.0198 µM) against Staphylococcus aureus [1], 0.25 µg/mL (≈ 0.618 µM) with Staphylococcus aureus [3] and 0.03 µg/mL (≈ 0.0742 µM) against Escherichia coli. Besides, the midpoint of cytotoxicity in data set [2], the CC50 at 72 h, lay at 11 µM.
On the same counts, the results for `COc1c(N2CC[C@@H](CN)C2)c(F)cc2c(=O)c3c(=O)[nH]sc3n(C3CC3)c12` are 0.008 µg/mL (≈ 0.0198 µM), 0.25 µg/mL (≈ 0.618 µM), 0.004 µg/mL (≈ 0.00989 µM) and 11 µM.
`CNC[C@@H]1CCN(c2c(F)cc3c(=O)c4c(=O)[nH]sc4n(C4CC4)c3c2OC)C1`: the values for the MIC against Staphylococcus aureus [1], in the data set with Staphylococcus aureus [3] and in the data set with Escherichia coli were 0.008 µg/mL (≈ 0.0191 µM), 0.5 µg/mL (≈ 1.19 µM) and 0.06 µg/mL (≈ 0.143 µM), respectively. In data set [2], this molecule yielded a CC50 at 72 h of 28 µM.
For `COc1c(N2CC[C@@H](CNCCF)C2)c(F)cc2c(=O)c3c(=O)[nH]sc3n(C3CC3)c12`, the MIC in the data set on Staphylococcus aureus [1] came out at 0.008 µg/mL (≈ 0.0178 µM); against Staphylococcus aureus [3], 0.13 µg/mL (≈ 0.289 µM); in the data set with Escherichia coli, 0.03 µg/mL (≈ 0.0666 µM). The CC50 at 72 h in data set [2] came out at 18 µM.
Consider `COc1c(N2CC[C@@H](CNC(C)C)C2)c(F)cc2c(=O)c3c(=O)[nH]sc3n(C3CC3)c12`, for which the minimum inhibitory concentration (MIC) turned out to be 0.02 µg/mL (≈ 0.0448 µM) against Staphylococcus aureus [1], 0.5 µg/mL (≈ 1.12 µM) with Staphylococcus aureus [3] and 0.06 µg/mL (≈ 0.134 µM) against Escherichia coli. In addition, in data set [2], the half-maximal cytotoxic concentration (CC50) at 72 h stood at 33 µM.
The corresponding values for `COc1c(N2CC[C@@H](CNC3CC3)C2)c(F)cc2c(=O)c3c(=O)[nH]sc3n(C3CC3)c12` are 0.004 µg/mL (≈ 0.009 µM), 0.06 µg/mL (≈ 0.135 µM), 0.03 µg/mL (≈ 0.0675 µM) and 23 µM.
The corresponding values for `COc1c(N2CC[C@@H](CN(C)C)C2)c(F)cc2c(=O)c3c(=O)[nH]sc3n(C3CC3)c12` are 0.06 µg/mL (≈ 0.139 µM), 4 µg/mL (≈ 9.25 µM), 0.13 µg/mL (≈ 0.301 µM) and above 100 µM.
On the same counts, the results for `COc1c(N2CC[C@@H]([C@@H](C)N)C2)c(F)cc2c(=O)c3c(=O)[nH]sc3n(C3CC3)c12` are 0.02 µg/mL (≈ 0.0478 µM), 0.25 µg/mL (≈ 0.597 µM), 0.03 µg/mL (≈ 0.0717 µM) and 33 µM.
As for `COc1c(N2CC[C@H]([C@@H](C)N)C2)c(F)cc2c(=O)c3c(=O)[nH]sc3n(C3CC3)c12`, the MIC is 0.02 µg/mL (≈ 0.0478 µM) against Staphylococcus aureus [1], 1 µg/mL (≈ 2.39 µM) against Staphylococcus aureus [3] and 0.06 µg/mL (≈ 0.143 µM) in the data set on Escherichia coli. Further, in data set [2], the CC50 at 72 h stood at 51 µM.
For `COc1c(N2CC[C@H]([C@H](C)N)C2)c(F)cc2c(=O)c3c(=O)[nH]sc3n(C3CC3)c12`, the MIC in the data set on Staphylococcus aureus [1] amounted to 0.03 µg/mL (≈ 0.0717 µM); with Staphylococcus aureus [3] it was 1 µg/mL (≈ 2.39 µM); with Escherichia coli it was 0.06 µg/mL (≈ 0.143 µM). The same molecule gave a CC50 at 72 h in data set [2] of 15 µM.
Turning to `CN[C@H](C)[C@@H]1CCN(c2c(F)cc3c(=O)c4c(=O)[nH]sc4n(C4CC4)c3c2OC)C1`, the MIC with Staphylococcus aureus [1] came out at 0.02 µg/mL (≈ 0.0462 µM); in the data set on Staphylococcus aureus [3] it was 0.5 µg/mL (≈ 1.16 µM); in the data set on Escherichia coli, 0.06 µg/mL (≈ 0.139 µM). In data set [2], this molecule showed a half-maximal cytotoxic concentration (CC50) at 72 h of 29 µM.
Consider `CCN[C@@H](C)[C@@H]1CCN(c2c(F)cc3c(=O)c4c(=O)[nH]sc4n(C4CC4)c3c2OC)C1`, for which the MIC in the data set on Staphylococcus aureus [1] stood at 0.004 µg/mL (≈ 0.00896 µM); against Staphylococcus aureus [3], 0.13 µg/mL (≈ 0.291 µM); with Escherichia coli, 0.06 µg/mL (≈ 0.134 µM). Also, in data set [2], the midpoint of cytotoxicity, the CC50 at 72 h, lay at 27 µM.
As for `COc1c(N2CC[C@@H]([C@@H](C)NCCF)C2)c(F)cc2c(=O)c3c(=O)[nH]sc3n(C3CC3)c12`, the MIC in the data set with Staphylococcus aureus [1] worked out at 0.004 µg/mL (≈ 0.00861 µM); with Staphylococcus aureus [3], 0.25 µg/mL (≈ 0.538 µM); with Escherichia coli, 0.06 µg/mL (≈ 0.129 µM). The molecule also gave a CC50 at 72 h in data set [2] of 74 µM.
On the same counts, the results for `COc1c(N2CC[C@@H]([C@H](C)N(C)C)C2)c(F)cc2c(=O)c3c(=O)[nH]sc3n(C3CC3)c12` are 0.008 µg/mL (≈ 0.0179 µM), 0.5 µg/mL (≈ 1.12 µM), 0.06 µg/mL (≈ 0.134 µM) and 39 µM.

For orientation: MIC means the smallest concentration in the dilution series that meets the test's criterion for growth inhibition. Lower therefore signals a more susceptible organism. As usually defined, the CC50 is the concentration giving 50% cytotoxicity. Low readings indicate harm at low concentration, high ones better tolerance by the cells.
